Measured values taken from ChEMBL document CHEMBL1641579, “Synthesis and biological evaluation of 7-substituted-1-(3-bromophenylamino)isoquinoline-4-carbonitriles as inhibitors of myosin light chain kinase and epidermal growth factor receptor” (Bioorg Med Chem, 2011).

Experiments:
[1] = molecular target: T1, Dual specificity tyrosine-phosphorylation-regulated kinase 3 (Homo sapiens) (UniProt O43781); assay: Inhibition of DYRK3 assessed as residual activity at 10 uM
T1 sequence (whole entry): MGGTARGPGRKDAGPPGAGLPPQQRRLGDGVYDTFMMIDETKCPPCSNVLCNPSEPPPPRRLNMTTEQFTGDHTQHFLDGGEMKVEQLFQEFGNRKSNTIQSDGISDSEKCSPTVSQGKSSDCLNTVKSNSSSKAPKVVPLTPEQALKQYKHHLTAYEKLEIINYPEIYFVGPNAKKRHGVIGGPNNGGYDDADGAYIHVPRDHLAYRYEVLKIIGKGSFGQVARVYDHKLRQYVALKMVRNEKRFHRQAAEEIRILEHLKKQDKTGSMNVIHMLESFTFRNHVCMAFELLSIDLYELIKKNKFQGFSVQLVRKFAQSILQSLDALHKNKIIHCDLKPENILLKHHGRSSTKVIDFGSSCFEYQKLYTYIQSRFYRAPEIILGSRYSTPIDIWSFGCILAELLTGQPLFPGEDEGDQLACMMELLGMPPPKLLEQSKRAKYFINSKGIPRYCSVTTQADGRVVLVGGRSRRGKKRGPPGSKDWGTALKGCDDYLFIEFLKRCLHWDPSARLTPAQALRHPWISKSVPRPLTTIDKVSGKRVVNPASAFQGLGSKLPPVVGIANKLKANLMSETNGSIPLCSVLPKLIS
How it was run: (§1)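 Kinase panel screen run as a radioactive activity assay at single compound concentration. Score reported as percent activity remaining relative to DMSO controls (100%).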

[2] = molecular target: T2, NUAK family SNF1-like kinase 1 (Homo sapiens) (UniProt O60285); assay: Inhibition of NUAK1 assessed as residual activity at 10 uM
T2 sequence (whole entry): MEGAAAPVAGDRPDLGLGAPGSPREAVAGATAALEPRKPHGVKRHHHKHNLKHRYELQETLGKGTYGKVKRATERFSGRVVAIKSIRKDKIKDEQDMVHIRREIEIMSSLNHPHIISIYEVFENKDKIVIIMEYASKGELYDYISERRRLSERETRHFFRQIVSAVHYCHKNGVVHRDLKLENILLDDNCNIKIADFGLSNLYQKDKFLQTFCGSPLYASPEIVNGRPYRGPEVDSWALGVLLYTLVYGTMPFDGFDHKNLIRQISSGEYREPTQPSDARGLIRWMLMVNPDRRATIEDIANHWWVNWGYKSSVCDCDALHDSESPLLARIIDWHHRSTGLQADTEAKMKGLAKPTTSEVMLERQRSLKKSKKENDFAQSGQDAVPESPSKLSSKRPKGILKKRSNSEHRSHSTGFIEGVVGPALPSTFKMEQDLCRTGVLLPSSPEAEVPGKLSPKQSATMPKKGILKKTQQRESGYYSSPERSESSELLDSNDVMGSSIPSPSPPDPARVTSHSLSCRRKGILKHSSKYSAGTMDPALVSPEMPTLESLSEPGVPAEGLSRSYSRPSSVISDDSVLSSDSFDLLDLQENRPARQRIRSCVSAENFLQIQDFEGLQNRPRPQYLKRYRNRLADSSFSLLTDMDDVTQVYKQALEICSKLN
How it was run: (§2)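 Panel screen by radioactive kinase assay at a single inhibitor concentration. Score is the percent activity remaining relative to DMSO controls (100%).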

[3] = molecular target: Ribosomal protein S6 kinase alpha-3 (Homo sapiens) (UniProt P51812); assay: Inhibition of RSK2 assessed as residual activity at 10 uM; how it was run: as §2
[4] = molecular target: T3, Serine/threonine-protein kinase BRSK1 (Homo sapiens) (UniProt Q8TDC3); assay: Inhibition of BRSK1 assessed as residual activity at 10 uM; how it was run: as §1
T3 sequence (whole entry): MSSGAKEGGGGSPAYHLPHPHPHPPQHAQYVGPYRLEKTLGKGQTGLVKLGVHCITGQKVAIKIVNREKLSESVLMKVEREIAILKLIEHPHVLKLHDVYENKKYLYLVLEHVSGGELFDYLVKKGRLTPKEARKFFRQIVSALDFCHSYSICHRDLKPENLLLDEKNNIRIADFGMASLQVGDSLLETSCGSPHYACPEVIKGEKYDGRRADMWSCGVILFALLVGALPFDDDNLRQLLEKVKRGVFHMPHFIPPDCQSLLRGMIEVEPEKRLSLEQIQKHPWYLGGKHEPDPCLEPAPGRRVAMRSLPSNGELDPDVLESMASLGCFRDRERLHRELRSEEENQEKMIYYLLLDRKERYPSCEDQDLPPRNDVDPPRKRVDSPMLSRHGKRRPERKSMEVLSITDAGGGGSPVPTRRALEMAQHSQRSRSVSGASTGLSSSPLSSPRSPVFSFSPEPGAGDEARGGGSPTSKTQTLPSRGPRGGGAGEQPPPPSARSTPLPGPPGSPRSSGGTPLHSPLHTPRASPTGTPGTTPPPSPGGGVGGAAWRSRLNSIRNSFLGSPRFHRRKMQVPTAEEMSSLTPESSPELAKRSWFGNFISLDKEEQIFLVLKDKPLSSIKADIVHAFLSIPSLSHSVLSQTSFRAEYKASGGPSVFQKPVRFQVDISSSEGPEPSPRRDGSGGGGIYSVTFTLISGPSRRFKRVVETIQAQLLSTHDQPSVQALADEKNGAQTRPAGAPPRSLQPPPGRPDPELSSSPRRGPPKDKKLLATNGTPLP

[5] = molecular target: Insulin receptor-related protein (Homo sapiens) (UniProt P14616); assay: Inhibition of IRR assessed as residual activity at 10 uM; how it was run: as §1
[6] = molecular target: SRSF protein kinase 1 (Homo sapiens) (UniProt Q96SB4); assay: Inhibition of SRPK1 assessed as residual activity at 10 uM; how it was run: as §2
Sequence of SRSF protein kinase 1 (Homo sapiens) (Q96SB4 whole entry): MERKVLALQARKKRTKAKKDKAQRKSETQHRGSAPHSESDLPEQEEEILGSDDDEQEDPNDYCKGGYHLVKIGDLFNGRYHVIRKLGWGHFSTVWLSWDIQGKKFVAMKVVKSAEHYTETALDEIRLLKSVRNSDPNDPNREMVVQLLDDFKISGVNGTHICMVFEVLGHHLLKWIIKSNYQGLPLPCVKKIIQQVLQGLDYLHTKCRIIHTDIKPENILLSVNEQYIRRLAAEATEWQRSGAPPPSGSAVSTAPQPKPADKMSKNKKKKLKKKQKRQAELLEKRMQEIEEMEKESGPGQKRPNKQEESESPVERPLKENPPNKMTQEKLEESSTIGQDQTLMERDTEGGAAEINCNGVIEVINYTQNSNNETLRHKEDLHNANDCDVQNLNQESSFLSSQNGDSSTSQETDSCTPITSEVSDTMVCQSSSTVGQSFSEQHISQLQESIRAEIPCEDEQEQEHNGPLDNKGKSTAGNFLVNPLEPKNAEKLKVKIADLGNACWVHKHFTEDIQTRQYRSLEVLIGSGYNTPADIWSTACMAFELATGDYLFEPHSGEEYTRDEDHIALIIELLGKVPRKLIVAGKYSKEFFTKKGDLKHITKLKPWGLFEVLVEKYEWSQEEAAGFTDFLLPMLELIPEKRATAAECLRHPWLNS

Sequence of Insulin receptor-related protein (Homo sapiens) (P14616 whole entry): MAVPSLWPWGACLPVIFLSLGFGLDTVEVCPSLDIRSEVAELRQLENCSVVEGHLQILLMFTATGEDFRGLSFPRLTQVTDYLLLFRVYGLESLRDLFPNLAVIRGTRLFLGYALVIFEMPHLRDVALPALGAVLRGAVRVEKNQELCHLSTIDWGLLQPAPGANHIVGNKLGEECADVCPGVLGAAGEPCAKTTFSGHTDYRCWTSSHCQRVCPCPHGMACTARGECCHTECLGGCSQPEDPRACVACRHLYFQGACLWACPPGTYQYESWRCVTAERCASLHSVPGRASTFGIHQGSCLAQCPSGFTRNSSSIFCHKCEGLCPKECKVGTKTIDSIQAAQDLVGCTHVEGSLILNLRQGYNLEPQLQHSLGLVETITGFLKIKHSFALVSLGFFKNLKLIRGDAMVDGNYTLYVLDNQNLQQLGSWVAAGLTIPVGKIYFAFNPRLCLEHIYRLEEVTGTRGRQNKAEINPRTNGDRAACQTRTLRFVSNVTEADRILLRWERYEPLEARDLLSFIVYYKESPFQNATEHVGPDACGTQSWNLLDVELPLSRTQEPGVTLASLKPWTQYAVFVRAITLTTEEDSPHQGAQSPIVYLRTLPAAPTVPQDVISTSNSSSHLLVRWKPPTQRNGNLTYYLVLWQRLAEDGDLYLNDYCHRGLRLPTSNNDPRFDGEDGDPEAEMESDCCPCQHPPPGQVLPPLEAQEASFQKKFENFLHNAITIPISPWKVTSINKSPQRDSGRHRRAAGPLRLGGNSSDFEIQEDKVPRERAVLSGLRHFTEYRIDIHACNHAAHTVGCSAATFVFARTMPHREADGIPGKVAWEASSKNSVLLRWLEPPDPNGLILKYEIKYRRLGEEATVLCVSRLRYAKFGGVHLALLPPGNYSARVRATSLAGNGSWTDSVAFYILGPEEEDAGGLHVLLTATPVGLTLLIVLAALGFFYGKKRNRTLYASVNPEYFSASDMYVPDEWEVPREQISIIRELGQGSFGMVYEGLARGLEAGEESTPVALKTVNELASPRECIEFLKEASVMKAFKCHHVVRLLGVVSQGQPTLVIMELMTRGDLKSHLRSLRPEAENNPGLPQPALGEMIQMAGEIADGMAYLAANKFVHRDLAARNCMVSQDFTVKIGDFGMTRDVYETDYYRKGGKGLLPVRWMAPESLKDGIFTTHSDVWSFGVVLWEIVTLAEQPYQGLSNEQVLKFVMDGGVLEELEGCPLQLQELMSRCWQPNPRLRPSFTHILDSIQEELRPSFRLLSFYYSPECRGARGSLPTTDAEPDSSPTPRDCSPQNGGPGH
Sequence of Ribosomal protein S6 kinase alpha-3 (Homo sapiens) (P51812 whole entry): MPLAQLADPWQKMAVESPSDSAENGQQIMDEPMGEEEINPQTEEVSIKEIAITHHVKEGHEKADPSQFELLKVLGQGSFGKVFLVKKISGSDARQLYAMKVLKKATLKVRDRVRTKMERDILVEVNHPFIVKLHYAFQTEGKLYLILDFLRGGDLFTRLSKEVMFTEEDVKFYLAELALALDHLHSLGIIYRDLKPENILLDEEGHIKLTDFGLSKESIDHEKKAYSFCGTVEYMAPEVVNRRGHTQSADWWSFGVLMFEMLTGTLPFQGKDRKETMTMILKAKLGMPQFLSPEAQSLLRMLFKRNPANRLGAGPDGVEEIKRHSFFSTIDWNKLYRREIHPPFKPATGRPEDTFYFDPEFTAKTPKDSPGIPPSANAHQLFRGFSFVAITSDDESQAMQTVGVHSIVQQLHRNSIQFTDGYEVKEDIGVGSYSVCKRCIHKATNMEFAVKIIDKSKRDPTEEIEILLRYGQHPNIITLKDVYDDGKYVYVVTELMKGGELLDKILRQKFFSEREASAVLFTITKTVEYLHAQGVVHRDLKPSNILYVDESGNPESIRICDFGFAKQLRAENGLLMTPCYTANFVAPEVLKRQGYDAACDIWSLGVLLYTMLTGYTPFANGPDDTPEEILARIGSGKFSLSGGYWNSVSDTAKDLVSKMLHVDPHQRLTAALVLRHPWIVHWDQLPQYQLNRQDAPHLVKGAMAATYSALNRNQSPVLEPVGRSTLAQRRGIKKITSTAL

Activity [1] [%] | Activity [2] [%] | Activity [3] [%] | Activity [4] [%] | Activity [5] [%] | Activity [6] [%] | SMILES
81 | 94 | 71 | 89 | 86 | 58 | CN1CCN(CCC(=O)Nc2ccc3c(C#N)cnc(Nc4cccc(Br)c4)c3c2)CC1
75 | 100 | 87 | 95 | 73 | 55 | CN(C)C/C=C/C(=O)Nc1ccc2c(C#N)cnc(Nc3cccc(Br)c3)c2c1
73 | 86 | 82 | 66 | 98 | 72 | CN(C)CCCC(=O)Nc1ccc2c(C#N)cnc(Nc3cccc(Br)c3)c2c1
